For nine compounds, IC50 and Resistance index results are on record in ChEMBL document CHEMBL1128338, “Synthesis and activity of some antimalarial bisquinolines” (J Med Chem, 1995).

What is called IC50 is the concentration that gives 50% inhibition. Higher therefore signals a need for much substance.

Assay [1] relates to Plasmodium falciparum. In words: In vitro inhibition chloroquine-resistant Plasmodium falciparum K1. The assay is classed as functional, organism-based. Summed up: (§1)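 P. falciparum blood-stage cultures plated at c. 1% parasitemia, 2% hematocrit, exposed to a range of drug concentrations (compounds from 30 mM DMSO stocks; final DMSO <0.1%). Incubated 4 days with daily replacement of drug-containing medium. Growth curves run in duplicate; IC50 taken as concentration giving 50% growth inhibition.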

In assay [2] the test system is Plasmodium falciparum. In words: In vitro inhibition of chloroquine-resistant Plasmodium falciparum FAC8. In kind it is functional, organism-based. Summed up:
as §1

Assay [3] can be described thus: Resistance index as the ratio of IC50 value against FAC8 to that of D10 strains. In kind it is functional. A digest of the protocol:
(§2)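 Ratio of IC50 against the CQ-resistant strain (FAC8 or K1) to IC50 against CQ-sensitive D10. IC50s from 4-day growth assays at c. 1% parasitemia, 2% hematocrit, daily drug-medium replacement, duplicate growth curves.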

Assay [4] is described as follows: Resistance index as the ratio of IC50 value against K1 to that of D10 strains. In kind it is functional. A digest of the protocol:
as §2

For assay [5], the system named is Plasmodium falciparum. The assay is described as follows: In vitro inhibition of chloroquine-sensitive Plasmodium falciparum D-10. The assay is classed as functional, organism-based. Summed up:
as §1

Turning to `CCN(CC)CCCC(C)Nc1ccnc2c(NC(=O)C(=O)Nc3cccc4c(NC(C)CCCN(CC)CC)ccnc34)cccc12` (stereo not given), the IC50 stood at 2300 nM with Plasmodium falciparum [1], 1900 nM in the assay on Plasmodium falciparum [2] and 1300 nM in the assay with Plasmodium falciparum [5]. Moreover, the Resistance index in assay [3] worked out at 1.4; in assay [4], 1.7.
For `CCN(CC)CCCC(C)Nc1ccnc2c(NC(=O)CCCCC(=O)Nc3cccc4c(NC(C)CCCN(CC)CC)ccnc34)cccc12` (stereo not given) the same measures were 230 nM, 120 nM, 130 nM, 0.9 and 1.8.
For `CCN(CC)CCCC(C)Nc1ccnc2ccc(NC(=O)CCCCCCCCC(=O)Nc3ccc4nccc(NC(C)CCCN(CC)CC)c4c3)cc12` (stereo not given) the same measures were 8400 nM, 3800 nM, 5700 nM, 0.7 and 1.5.
Consider `CCN(CC)CCCC(C)Nc1ccnc2ccc(NC(=O)C(=O)Nc3ccc4nccc(NC(C)CCCN(CC)CC)c4c3)cc12` (stereo not given), for which the IC50 in the assay on Plasmodium falciparum [1] came out at 2200 nM; with Plasmodium falciparum [2], 1800 nM; in the assay on Plasmodium falciparum [5] it was 2600 nM. Also, the Resistance index was determined as 0.7 in assay [3] and 0.8 in assay [4].
The like results for `CCN(CC)CCCC(C)Nc1ccnc2c(NC(=O)CCC(=O)Nc3cccc4c(NC(C)CCCN(CC)CC)ccnc34)cccc12` (stereo not given) were, in that order, 2500 nM, 1200 nM, 500 nM, 2.2 and 5.
`CCN(CC)CCCC(C)Nc1ccnc2ccc(NC(=O)CCCCCCC(=O)Nc3ccc4nccc(NC(C)CCCN(CC)CC)c4c3)cc12` (stereo not given): the IC50 in the assay with Plasmodium falciparum [1] was found to be 7400 nM; with Plasmodium falciparum [2], 5200 nM; in the assay on Plasmodium falciparum [5] it was 5000 nM. For the same compound, the Resistance index in assay [3] worked out at 1; in assay [4] it was 1.5.
The like results for `CCN(CC)CCCC(C)Nc1ccnc2ccc(NC(=O)CCCCC(=O)Nc3ccc4nccc(NC(C)CCCN(CC)CC)c4c3)cc12` (stereo not given) were, in that order, 15900 nM, 10300 nM, 9600 nM, 1.1 and 1.7.
For `CCN(CC)CCCC(C)Nc1ccnc2c(NC(=O)CCCCCCC(=O)Nc3cccc4c(NC(C)CCCN(CC)CC)ccnc34)cccc12` (stereo not given) the same measures were 600 nM, 350 nM, 380 nM, 0.9 and 1.6.
For `CCN(CC)CCCC(C)Nc1ccnc2c(NC(=O)CCCCCCCCC(=O)Nc3cccc4c(NC(C)CCCN(CC)CC)ccnc34)cccc12` (stereo not given) the same measures were 290 nM, 310 nM, 260 nM, 1.2 and 1.1.
